From PubChem BioAssay
This is a sample that favours compounds with a hit; in the whole collection about 3.6% have one here.
Yeast growth inh: chemicals that inhibit yeast BB579 growth in restrictive medium (lifespan-shortening candidates); inhibition, % at 10 µM; S. cerevisiae BB579 growth, OD615, 48 h; AID 804; 140,000 tested, 0.51% active;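 active means inhibition above a set limit, 3 SD over the mean compound inhibition, cut at about 44% in these data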
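controls = amphotericin B 10 µg/mL, positive | assay system = DeaD yeast strain BB579 | schedule = 48 h compound exposure at 30 °C after 4 h preincubation | detection = OD615 turbidity measurement | medium = restrictive CSMM-D medium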
Measles CPE: protection of cells from measles virus; Measles virus-infected cells, CPE protection, absorbance; protection (pct of control), % at 4 µM; 140,000 tested, 1.5% active; in the data active means protection mostly above about 24%, no sharp cut-off; inactive means mostly below about 26%
RAM inhibit: inhibitors of the yeast RAM network; S. cerevisiae dse1pr::URA3 reporter, 5-FOA growth OD615, 2 d; analog-sensitive cbk1-as2 kinase mutant strain; inhibition, % at 50 µM; 190,000 tested, 1.8% active; AID 868;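 active means inhibition above a set limit, 3 SD over mean compound inhibition, cut at about 8.4% in these data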;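 further: inhibition rescues growth on 5-FOA so higher OD means more RAM inhibition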
Yeast life ext: yeast lifespan extension; S. cerevisiae growth with nicotinamide, OD615; deaD strain in restrictive glucose medium; inhibition of the nicotinamide effect, % at 10 µM; 130,000 tested, 0.68% active;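 active means inhibition above a set limit, placed 3 SD over the median of all compounds, cut at about 26% in these data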
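assay system = DeaD-strain S. cerevisiae | measured by = absorbance at 615 nm | probe or stimulus = nicotinamide 1.5 mM | buffer or medium = CSMM-D glucose medium, restrictive | times = 48 h at 30 °C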
Hits are given with their value; 0 = inactive; - = no result given.

SMILES	Yeast growth inh	Measles CPE	RAM inhibit	Yeast life ext
CN1C(=O)C2(N=c3ccccc3=N2)c2ccccc21	57	0	0	0
COc1ccc(CN(CCC(c2ccc(F)cc2)C2CCOC(C)(C)C2)C(=O)c2ccco2)cc1 (configuration not stated)	0	0	9.8	0
Cc1cccc(C(=O)NCCN2CCOCC2)c1[N+](=O)[O-]	0	0	0	0
COc1ccc(OC)c2c(C)cc(N3CCN(C(=O)c4ccc(Cl)cc4)CC3)nc12	0	56	0	0
CCOC(=O)c1c(-c2cccs2)csc1NC(=O)C(C)(C)C	0	0	8.6	0
Cc1ccc(NC(=O)C2C(C(=O)O)C3C=CC2C32CC2)cc1 (configuration not stated)	0	0	0	0
O=C(O)c1cc(-c2ccc(/C=N/Nc3ccc(Cl)cc3)o2)ccc1Cl	95	0	0	0
CC1(C)CC(=O)c2cc(C(=O)O)c(=O)n(-c3ccccc3)c2C1	0	0	0	0
CN([C@@H](Cc1ccc(OS(=O)(=O)c2cccc3cnccc23)cc1)C(=O)N1CCN(c2ccccc2)CC1)S(=O)(=O)c1cccc2cnccc12	0	0	9.2	0
CCOC(=O)CSc1n[nH]c(NC(=O)c2ccccc2)n1	0	53	0	0
COc1ccc(-c2nc(N)ncc2-c2csc(C)n2)c(O)c1OC	-	-	0	-
Cc1ccc(C)c(N2CCN(S(=O)(=O)c3c(C)noc3/C=C/N(C)C)CC2)c1	0	0	0	36
COc1ccccc1N=Nc1nc(-c2ccccc2)c(-c2ccccc2)[nH]1	0	0	0	0
CCOC(=O)CSc1nc2ccccc2c(=O)n1C	0	0	0	0
CCCc1cc(-c2n[nH]c(C)c2-c2ccc(C(=O)OCC)o2)c(O)cc1O	0	0	9.6	0
CCOC(=O)c1c(-c2ccc(-c3ccccc3)cc2)csc1NC(=O)CCN1CCOCC1	95	0	0	0
COc1ccc(C2C(C#N)=C(N)N(c3ccccc3C#N)C3=C2C(=O)CCC3)cc1CN1CCCC1 (configuration not stated)	0	0	0	0
Cc1ccc(-c2nnc3n2CCCCC3)cc1	0	29	0	0
Oc1ccc(NCc2ccccc2OCc2ccccc2)cc1	0	41	0	0
O=C(Oc1ccc(Cl)c2cccnc12)c1ccco1	96	0	0	0
CCN(CC)S(=O)(=O)c1cccc(S(=O)(=O)N2CCCCC2)c1	0	0	0	0
CCOc1ccc(CC(=O)C2C(=O)CC(C)(C)CC2=O)cc1OCC	0	0	0	0
COC(=O)c1ccc(NC(=O)COc2ccc(S(=O)(=O)NC(C)(C)C)cc2)cc1	-	-	0	-
CCc1cccc(CC)c1NC(=O)COC(=O)C1(C)CC1(Cl)Cl (configuration not stated)	-	-	0	-
CC(C(=O)Nc1ccccc1Sc1ccccc1)N(c1ccccc1)S(C)(=O)=O (configuration not stated)	0	0	8.4	0
SMILES	Yeast growth inh	Measles CPE	RAM inhibit	Yeast life ext
O=c1c(Cl)c(NCCCO)cnn1-c1nc2ccccc2[nH]1	0	0	0	81
CCCc1nc2ccc(NC(=O)NCCC(=O)OCC)cc2c(=O)n1Cc1ccc(Cl)cc1	0	0	0	-
CC(=C1C(=O)c2ccccc2C1=O)N1CCN(CCN=CC2=C(O)CC(C)(C)CC2=O)CC1	0	0	0	34.3
CCc1ccc(OCC(=O)Nc2ccc(-c3cc4ccccc4oc3=O)c(OC)c2)cc1	0	0	0	0
NC(=O)c1nsc(C(=O)N(CCc2ccccc2)C(C(=O)NC2CCCC2)c2ccco2)c1N (configuration not stated)	0	0	8.7	0
O=C(Nc1ccccc1-c1nc2ccccc2[nH]1)c1ccc(S(=O)(=O)N2CCCCC2)cc1	0	0	0	42.0
Cc1cc(C)nc(N2CCCC(C(=O)NCCc3ccccc3F)C2)n1 (configuration not stated)	0	43	0	0
CCCn1c(SCC(=O)Nc2ccc(C(=O)Nc3ccccc3OC)cc2)n[nH]c1=O	-	-	9.2	-
CC(=O)NC(=S)Nc1ccc(N2CCOCC2)c(S(=O)(=O)Nc2cc(Cl)ccc2Cl)c1	-	-	0	-
Cc1ccc(NC(=O)COC(=O)CCC(=O)c2ccc(Cl)cc2)cc1S(=O)(=O)N(C)C	0	0	11	0
Cc1ccc(S(=O)(=O)N2CCCOC2CNC(=O)C(=O)NCc2cccs2)cc1 (configuration not stated)	0	0	0	0
O=C(N/C(=C/c1cn(-c2ccccc2)nc1-c1ccccc1)C(=O)N1CCOCC1)c1ccc(Cl)cc1Cl	0	0	8.9	0
CCN1/C(=C/C=C/c2oc3ccc(-c4ccccc4)cc3[n+]2CC)Oc2ccc(-c3ccccc3)cc21	-	-	0	-
O=Cc1ccccc1OS(=O)(=O)c1ccccc1	0	0	0	49.5
C/C(CC(C)C)=N\NC(=O)Nc1ccccc1	0	0	0	0
